Laboratory results published in ChEMBL document CHEMBL3085668, “α- and β-hydrazino acid-based pseudopeptides inhibit the chymotrypsin-like activity of the eukaryotic 20S proteasome” (Eur J Med Chem, 2013).
Active and inactive are the calls of the source. The rule behind the calls is not given here.

What was measured:
[1] = (§1) Inhibition of chymotrypsin like activity of rabbit 20S proteasome using Suc-LLVY-AMC as substrate after 45 mins; parameters: species or system Oryctolagus cuniculus
Summary of the method: (§2)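 Rabbit 20S proteasome (0.3 nM final) incubated with Suc-LLVY-AMC ([…] final) at 37 °C for 45 min in pH 7.5 buffer of 20 mM Tris, 1 mM DTT, 10% glycerol. Chymotrypsin-like activity was followed as substrate hydrolysis (AMC release), with and without test compound. Inhibition was taken relative to the no-compound control.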

Oryctolagus cuniculus [2] = organism: Oryctolagus cuniculus; experiment: Inhibition of chymotrypsin like activity of rabbit 20S proteasome using Suc-LLVY-AMC as substrate at 100 uM after 45 mins relative to control; summary of the method: as §2
Oryctolagus cuniculus [3] = organism: Oryctolagus cuniculus; experiment: as §1; summary of the method: as §2

Structure (SMILES) | IC50 [1] [µM] | further results
COC(=O)C(Cc1ccccc1)NC(=O)CCNNC(=O)C(CCCCN)NC(=O)Cc1cccc(Oc2ccccc2)c1 (centres undefined) | 1.4 | 
COc1ccc(OC)c(CC(=O)NC(CCCCN)C(=O)NNCCC(=O)NCc2cc(OC)c(OC)c(OC)c2)c1 (centres undefined) | 11.8 | 
COC(=O)[C@H](Cc1ccccc1)NC(=O)CC(NNC(=O)[C@H](CCCCNC(=O)OCc1ccccc1)NC(=O)Cc1cc(OC)ccc1OC)C(F)(F)F (some centres undefined) |  | inhibition (Oryctolagus cuniculus [2]): 30%
COc1cc(CNC(=O)CCNNC(=O)C(CCCCN)NC(=O)Cc2cccc(Oc3ccccc3)c2)cc(OC)c1OC (centres undefined) | 3.3 | 
COc1cc(CNC(=O)CC(NNC(=O)[C@H](CCCCN)NC(=O)Cc2cccc(Oc3ccccc3)c2)C(F)(F)F)cc(OC)c1OC (some centres undefined) | 6.2 | 
COC(=O)[C@H](Cc1ccccc1)NC(=O)CC(NNC(=O)Cc1cc(OC)ccc1OC)C(F)(F)F (some centres undefined) |  | inhibition (Oryctolagus cuniculus [3]): inactive
COc1ccc(C[C@H](NC(=O)Cc2cccc(Oc3ccccc3)c2)C(=O)NNC(=O)CC(NNC(=O)OC(C)(C)C)C(F)(F)F)cc1OC (some centres undefined) |  | inhibition (Oryctolagus cuniculus [3]): inactive
COc1ccc(OC)c(CC(=O)N[C@@H](CCCCN)C(=O)NNC(CC(=O)NCc2cc(OC)c(OC)c(OC)c2)C(F)(F)F)c1 (some centres undefined) | 97 | 
COC(=O)[C@H](Cc1ccccc1)NC(=O)CCNNC(=O)[C@H](CCCCN)NC(=O)Cc1cc(OC)ccc1OC | 8.8 | 
COC(=O)C(Cc1ccccc1)NC(=O)CCNNC(=O)C(N)CCCCNC(=O)OCc1ccccc1 (centres undefined) | 18.2 | 
COc1cc(CNC(=O)CCNNC(=O)C(CCCCNC(=O)OC(C)(C)C)NC(=O)Cc2cccc(Oc3ccccc3)c2)cc(OC)c1OC (centres undefined) | 4.7 | 
COC(=O)[C@H](Cc1ccccc1)NC(=O)CCNNC(=O)[C@H](CCCCNC(=O)OCc1ccccc1)NC(=O)Cc1cc(OC)ccc1OC | 3.6 | 
COc1ccc(C[C@H](NC(=O)OCC2c3ccccc3-c3ccccc32)C(=O)NNC(=O)CC(NNC(=O)OC(C)(C)C)C(F)(F)F)cc1OC (some centres undefined) |  | inhibition (Oryctolagus cuniculus [3]): inactive
COC(=O)[C@H](Cc1ccccc1)NC(=O)CNNC(=O)C(CCCCNC(=O)OCc1ccccc1)NC(=O)OC(C)(C)C (some centres undefined) | 11.8 | 
COC(=O)[C@H](Cc1ccccc1)NC(=O)CNNC(=O)C(CCCCN)NC(=O)Cc1cccc(Oc2ccccc2)c1 (some centres undefined) | 0.7 | 
COC(=O)C(Cc1ccccc1)NC(=O)CCNNC(=O)C(CCCCNC(=O)OCc1ccccc1)NC(=O)OC(C)(C)C (centres undefined) | 48.5 | 
COC(=O)[C@H](Cc1ccccc1)NC(=O)CNNC(=O)C(CCCCN)NC(=O)Cc1cc(OC)ccc1OC (some centres undefined) | 1 | 
COc1cc(CNC(=O)CC(NNC(=O)[C@H](CCCCNC(=O)OCc2ccccc2)NC(=O)OC(C)(C)C)C(F)(F)F)cc(OC)c1OC (some centres undefined) |  | inhibition (Oryctolagus cuniculus [2]): 35%
COC(=O)[C@H](Cc1ccccc1)NC(=O)CC(NNC(=O)[C@H](CC(N)=O)NC(=O)OC(C)(C)C)C(F)(F)F (some centres undefined) |  | inhibition (Oryctolagus cuniculus [2]): 30%
COc1cc(CNC(=O)CC(NNC(=O)[C@H](CC(N)=O)NC(=O)OC(C)(C)C)C(F)(F)F)cc(OC)c1OC (some centres undefined) |  | inhibition (Oryctolagus cuniculus [3]): inactive
COC(=O)[C@H](Cc1ccccc1)NC(=O)CNNC(=O)C(CCCCNC(=O)OCc1ccccc1)NC(=O)Cc1cccc(Oc2ccccc2)c1 (some centres undefined) | 1.1 | 
COc1ccc(OC)c(CC(=O)NC(CCCCNC(=O)OC(C)(C)C)C(=O)NNCCC(=O)NCc2cc(OC)c(OC)c(OC)c2)c1 (centres undefined) | 31.4 | 
COC(=O)C(Cc1ccccc1)NC(=O)CCNNC(=O)C(CCCCNC(=O)OCc1ccccc1)NC(=O)Cc1cccc(Oc2ccccc2)c1 (centres undefined) | 2.8 | 
COc1ccc(C[C@H](NC(=O)Cc2cccc(Oc3ccccc3)c2)C(=O)NNC(=O)CC(NNC(=O)OCc2ccccc2)C(F)(F)F)cc1OC (some centres undefined) |  | inhibition (Oryctolagus cuniculus [3]): inactive
COC(=O)[C@H](Cc1ccccc1)NC(=O)CC(NNC(=O)[C@H](CC(N)=O)NC(=O)Cc1cc(OC)ccc1OC)C(F)(F)F (some centres undefined) |  | inhibition (Oryctolagus cuniculus [3]): inactive
COc1ccc(OC)c(CC(=O)N[C@@H](CCCCNC(=O)OCc2ccccc2)C(=O)NNC(CC(=O)NCc2cc(OC)c(OC)c(OC)c2)C(F)(F)F)c1 (some centres undefined) |  | inhibition (Oryctolagus cuniculus [3]): inactive
COc1ccc(C[C@H](NC(=O)OCC2c3ccccc3-c3ccccc32)C(=O)NNC(=O)CC(NNC(=O)OCc2ccccc2)C(F)(F)F)cc1OC (some centres undefined) |  | fold change (FC) (Oryctolagus cuniculus [2]): 3.6
COc1ccc(C[C@H](N)C(=O)NNC(=O)CC(NNC(=O)OCc2ccccc2)C(F)(F)F)cc1OC (some centres undefined) |  | inhibition (Oryctolagus cuniculus [3]): inactive

More lines, main results first:

IC50 [1] [µM] | Structure (SMILES) | further results
7.1 | COC(=O)[C@H](Cc1ccccc1)NC(=O)CNNC(=O)C(CCCCNC(=O)OCc1ccccc1)NC(=O)Cc1cc(OC)ccc1OC (some centres undefined) | 
5.9 | COC(=O)[C@H](Cc1ccccc1)NC(=O)CC(NNC(=O)[C@H](CCCCN)NC(=O)Cc1cc(OC)ccc1OC)C(F)(F)F (some centres undefined) | 
8.4 | COC(=O)[C@H](Cc1ccccc1)NC(=O)CC(NNC(=O)[C@H](CCCCN)NC(=O)Cc1cccc(Oc2ccccc2)c1)C(F)(F)F (single isomer, unassigned; diastereomer 1) | 
6 | COc1cc(CNC(=O)CCNNC(=O)[C@H](CCCCNC(=O)OC(C)(C)C)NC(=O)OCC2c3ccccc3-c3ccccc32)cc(OC)c1OC | 
10.1 | COc1cc(CNC(=O)CC(NNC(=O)[C@@H](N)CCCCNC(=O)OCc2ccccc2)C(F)(F)F)cc(OC)c1OC (some centres undefined) | 
5.9 | COC(=O)[C@H](Cc1ccccc1)NC(=O)CC(NNC(=O)[C@H](CCCCN)NC(=O)Cc1cccc(Oc2ccccc2)c1)C(F)(F)F (single isomer, unassigned; diastereomer 2) | 
